Active and inactive are the calls of the source. No cut-off for these calls is given here.
Legend:
Plasmodium falciparum = assay: Antimalarial activity against erythrocytic stage of chloroquine and pyrimethamine-resistant Plasmodium falciparum K1; assay type: functional, organism-based
Procedure, shortened: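 P. falciparum K1 (chloroquine- and pyrimethamine-resistant), erythrocytic stage, growth inhibition read as IC50 in µM. Chloroquine served as the positive control. Values are means of duplicate assays.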

L6 = assay: Cytotoxicity against rat L6 cells; assay type: cell-based
Procedure, shortened: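 Rat skeletal myoblast L6 cell line, tested alongside the P. falciparum K1 assay so that a selectivity index (IC50 L6 / IC50 Pf) could be derived. Read-out is IC50 in µM, reported as the mean of duplicate assays.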

[1] = Selectivity index, ratio of IC50 for rat L6 cells to IC50 for erythrocytic stage of chloroquine and pyrimethamine-resistant Plasmodium falciparum K1; assay type: toxicity, cell-based; settings: read-out: Ratio IC50
Procedure, shortened: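 Selectivity index calculated as the IC50 against rat L6 skeletal myoblasts divided by the IC50 against the erythrocytic stage of P. falciparum K1, both in µM. Chloroquine served as the positive control in the parasite assay. IC50 values are means of duplicate assays.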

Plasmodium berghei [2] = assay: Antimalarial activity against GFP-transfected Plasmodium berghei ANKA infected in NMRI mouse assessed as reduction of parasitaemia at 50 mg/kg, ip qd for 4 days
Plasmodium berghei [3] = assay: Antimalarial activity against GFP-transfected Plasmodium berghei ANKA infected in NMRI mouse assessed as increase of mean survival time at 50 mg/kg, ip qd for 4 days
Mus musculus [4] = assay: Acute toxicity in NMRI mouse infected with GFP-transfected Plasmodium berghei ANKA at 150 mg/kg, ip; assay type: organism-based; set-up: dose 150 mg/kg, route intraperitoneal; settings: in vivo
Plasmodium berghei [5] = assay: Antimalarial activity against GFP-transfected Plasmodium berghei ANKA infected in NMRI mouse assessed as reduction of parasitaemia at 30 mg/kg, ip qd for 4 days; set-up: scale not given: the % may be the effect or the level left; settings: route intraperitoneal
Plasmodium berghei [6] = assay: Antimalarial activity against GFP-transfected Plasmodium berghei ANKA infected in NMRI mouse assessed as increase of mean survival time at 30 mg/kg, ip qd for 4 days
Plasmodium berghei [7] = assay: Antimalarial activity against GFP-transfected Plasmodium berghei ANKA infected in NMRI mouse assessed as increase of mean survival time at 20 mg/kg, ip qd for 4 days
Plasmodium berghei [8] = assay: Antimalarial activity against GFP-transfected Plasmodium berghei ANKA infected in NMRI mouse assessed as reduction of parasitaemia at 20 mg/kg, ip qd for 4 days
Mus musculus [9] = assay: Acute toxicity in NMRI mouse infected with GFP-transfected Plasmodium berghei ANKA at 100 mg/kg, ip; assay type: organism-based; set-up: dose 100 mg/kg, route intraperitoneal; settings: in vivo

| SMILES | IC50 (Plasmodium falciparum) [nM] | IC50 (L6) [nM] | selectivity ratio [1] | also measured |
| --- | --- | --- | --- | --- |
| CC(C)(C)OC(=O)N(CCCCCCCCCCCCN(CCCNC(=O)c1ccccc1O)C(=O)OC(C)(C)C)CCCNC(=O)c1ccccc1O | 500 | 93000 | 186 |  |
| O=C(NCCCNCCCCNCCCNC(=O)c1ccccc1)c1ccccc1 | 450 | 89000 | 200 |  |
| O=C(NCCCNCCCCCCCCCCCCNCCCNC(=O)c1ccccc1)c1ccccc1 | 160 | 6900 | 43 |  |
| COc1ccc(OC)c(C(=O)NCCCNCCCCNCCCNC(=O)c2cc(OC)ccc2OC)c1 | 930 | 75000 | 81 |  |
| O=C(Cc1ccccc1O)NCCCNCCCCCCCCNCCCNC(=O)Cc1ccccc1O | 1.3 | 55000 | 42300 |  |
| O=C(NCCCNCCCCCCCCCCCCNCCCNC(=O)c1ccccc1O)c1ccccc1O | 380 | 2500 | 6.6 |  |
| O=C(CCc1ccccc1)NCCCNCCCCCCCCCCCCNCCCNC(=O)CCc1ccccc1 | 73 | 6900 | 95 |  |
| CC(C)(C)OC(=O)N(CCCCCCCCCCCCN(CCCNC(=O)CCc1ccccc1O)C(=O)OC(C)(C)C)CCCNC(=O)CCc1ccccc1O | 130 | 3600 | 28 |  |
| COc1ccc(CC(=O)NCCCN(CCCCCCCCCCCCN(CCCNC(=O)Cc2ccc(OC)cc2)C(=O)OC(C)(C)C)C(=O)OC(C)(C)C)cc1 | 210 | 4700 | 22 |  |
| COc1ccc(CCC(=O)NCCCN(CCCCCCCCCCCCN(CCCNC(=O)CCc2ccc(OC)c(OC)c2)C(=O)OC(C)(C)C)C(=O)OC(C)(C)C)cc1OC | 66 | 2500 | 38 |  |
| CC(C)(C)OC(=O)N(CCCCCCCCN(CCCNC(=O)Cc1ccccc1O)C(=O)OC(C)(C)C)CCCNC(=O)Cc1ccccc1O | 730 | 16000 | 22 |  |
| COc1ccc(OC)c(CCC(=O)NCCCNCCCCNCCCNC(=O)CCc2cc(OC)ccc2OC)c1 | 6.1 | 99000 | 16200 |  |
| O=C(CCc1ccccc1O)NCCCNCCCCNCCCNC(=O)CCc1ccccc1O | 15 | 86000 | 5700 | Activity (Plasmodium berghei [2]): inactive; Activity (Plasmodium berghei [3]): inactive; Activity (Mus musculus [4]): Non-toxic |
| COc1ccc(CCC(=O)NCCCNCCCCCCCCCCCCNCCCNC(=O)CCc2ccc(OC)c(OC)c2)cc1OC | 71 | 57000 | 803 |  |
| COc1ccc(OC)c(C(=O)NCCCN(CCCCCCCCCCCCN(CCCNC(=O)c2cc(OC)ccc2OC)C(=O)OC(C)(C)C)C(=O)OC(C)(C)C)c1 | 180 | 1800 | 10 |  |
| O=C(Cc1ccccc1)NCCCNCCCCCCCCCCCCNCCCNC(=O)Cc1ccccc1 | 160 | 22000 | 138 |  |
| COc1ccccc1CC(=O)NCCCN(CCCCCCCCCCCCN(CCCNC(=O)Cc1ccccc1OC)C(=O)OC(C)(C)C)C(=O)OC(C)(C)C | 460 | 2700 | 5.9 |  |
| O=C(Cc1ccccc1O)NCCCNCCCCCCCCCCCCNCCCNC(=O)Cc1ccccc1O | 8.6 | 42000 | 4880 |  |
| COc1ccccc1CC(=O)NCCCNCCCCCCCCCCCCNCCCNC(=O)Cc1ccccc1OC | 78 | 21000 | 269 |  |

| SMILES | IC50 (Plasmodium falciparum) [nM] | IC50 (L6) [nM] | selectivity ratio [1] | also measured |
| --- | --- | --- | --- | --- |
| COc1ccc(OC)c(CC(=O)NCCCNCCCCCCCCCCCCNCCCNC(=O)Cc2cc(OC)ccc2OC)c1 | 190 | 23000 | 121 |  |
| CC(C)(C)OC(=O)N(CCCCCCCCCCCCN(CCCNC(=O)CCc1ccccc1)C(=O)OC(C)(C)C)CCCNC(=O)CCc1ccccc1 | 240 | 4000 | 17 |  |
| O=C(NCCCNCCCCNCCCNC(=O)c1ccccc1O)c1ccccc1O | 1900 | 83000 | 44 |  |
| O=C(CCc1ccccc1O)NCCCNCCCCCCCCCCCCNCCCNC(=O)CCc1ccccc1O | 9.5 | 62000 | 6530 |  |
| COc1ccc(OC)c(C(=O)NCCCNCCCCCCCCCCCCNCCCNC(=O)c2cc(OC)ccc2OC)c1 | 390 | 2200 | 5.6 |  |
| O=C(CCc1ccccc1)NCCCNCCCCNCCCNC(=O)CCc1ccccc1 | 100 | 91000 | 910 |  |
| COc1ccc(OC)c(CC(=O)NCCCN(CCCCCCCCN(CCCNC(=O)Cc2cc(OC)ccc2OC)C(=O)OC(C)(C)C)C(=O)OC(C)(C)C)c1 | 48 | 1900 | 40 |  |
| O=C(Cc1ccccc1O)NCCCNCCCCNCCCNC(=O)Cc1ccccc1O |  |  |  | Activity (Mus musculus [4]): Toxic; Activity (Plasmodium berghei [5]): 27.9%; Activity (Plasmodium berghei [6]): inactive |
| COc1ccc(OC)c(CCC(=O)NCCCNCCCCCCCCCCCCNCCCNC(=O)CCc2cc(OC)ccc2OC)c1 | 110 | 6500 | 59 |  |
| CC(C)(C)OC(=O)N(CCCCCCCCN(CCCNC(=O)Cc1ccccc1)C(=O)OC(C)(C)C)CCCNC(=O)Cc1ccccc1 | 470 | 8600 | 18 |  |
| O=C(Cc1ccccc1)NCCCNCCCCCCCCNCCCNC(=O)Cc1ccccc1 | 15 | 74000 | 4930 | Activity (Plasmodium berghei [7]): inactive; Activity (Plasmodium berghei [8]): inactive; Activity (Mus musculus [9]): Toxic |
| COc1ccc(OC)c(CCC(=O)NCCCN(CCCCCCCCCCCCN(CCCNC(=O)CCc2cc(OC)ccc2OC)C(=O)OC(C)(C)C)C(=O)OC(C)(C)C)c1 | 180 | 2300 | 13 |  |
| CC(C)(C)OC(=O)N(CCCCCCCCCCCCN(CCCNC(=O)c1ccccc1)C(=O)OC(C)(C)C)CCCNC(=O)c1ccccc1 | 160 | 8300 | 52 |  |
| CC(C)(C)OC(=O)N(CCCCCCCCCCCCN(CCCNC(=O)Cc1ccccc1O)C(=O)OC(C)(C)C)CCCNC(=O)Cc1ccccc1O | 170 | 10000 | 59 |  |
| COc1ccc(CC(=O)NCCCNCCCCCCCCCCCCNCCCNC(=O)Cc2ccc(OC)cc2)cc1 | 200 | 19000 | 95 |  |
| COc1ccc(OC)c(CC(=O)NCCCN(CCCCCCCCCCCCN(CCCNC(=O)Cc2cc(OC)ccc2OC)C(=O)OC(C)(C)C)C(=O)OC(C)(C)C)c1 | 160 | 2200 | 14 |  |
| COc1ccc(CCC(=O)NCCCNCCCCNCCCNC(=O)CCc2ccc(OC)c(OC)c2)cc1OC | 460 | 73000 | 160 |  |
| COc1ccc(OC)c(CC(=O)NCCCNCCCCCCCCNCCCNC(=O)Cc2cc(OC)ccc2OC)c1 | 12 | 61000 | 5080 |  |
| CC(C)(C)OC(=O)N(CCCCCCCCCCCCN(CCCNC(=O)Cc1ccccc1)C(=O)OC(C)(C)C)CCCNC(=O)Cc1ccccc1 | 260 | 8200 | 32 |  |

— ChEMBL document CHEMBL2434856, “Synthesis and in vitro and in vivo evaluation of antimalarial polyamines” (Eur J Med Chem, 2013)
